From PubChem
MrgX1 PAM – human MrgX1 positive allosteric modulation, primary screen; Q96LB2; MrgX1-HEK293, Fluo-4 calcium flux, FDSS; active compounds read high; B-score at 10 µM; hit rate 0.63% among 310,000; AID 588675;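 active means plate-corrected calcium response at least 3 library SD above typical, normal starting fluorescence, not activating the receptor alone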;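 further: compound read alongside a low EC10 to EC30 dose of BAM8-22 agonist; peak minus trough fluorescence over baseline measured at the second addition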
Target sequence (Q96LB2 whole entry, looked up): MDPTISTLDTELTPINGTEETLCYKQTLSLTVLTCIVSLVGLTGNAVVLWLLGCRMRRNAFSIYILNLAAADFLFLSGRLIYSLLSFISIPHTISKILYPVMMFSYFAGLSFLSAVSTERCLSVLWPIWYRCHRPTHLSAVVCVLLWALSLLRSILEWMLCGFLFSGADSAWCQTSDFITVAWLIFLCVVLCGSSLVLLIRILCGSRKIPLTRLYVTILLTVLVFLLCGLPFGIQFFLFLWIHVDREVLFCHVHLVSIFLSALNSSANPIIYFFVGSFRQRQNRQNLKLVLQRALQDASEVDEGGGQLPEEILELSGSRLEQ
Hep lipid drop – hepatic lipid droplet formation modulation; AML12 mouse hepatocytes, oleate lipid droplets, BODIPY imaging; inhibition, % at 6.5 µM; hit rate 0.4% among 240,000;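 active means lipid droplet intensity inhibited by at least 50%, with more than 500 cells counted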
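Assay system: AML12 hepatocytes (mouse) / Also added: 100 µM oleic acid challenge / Times: overnight treatment with compound plus oleate / Detection: high-content imaging of BODIPY-stained droplets and DAPI nuclei / Evaluation: % inhibition of lipid droplet signal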
RGS4 act – RGS4 potentiation or activation. HEK293 M3R/inducible RGS4, carbachol calcium flux Fluo4; active compounds read low. B-score at 10 µM. hit rate 0.92% among 310,000. AID 463111;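 active means B-score of the integrated calcium signal more than 4 SD below the library mean, with starting fluorescence not abnormally high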;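 further: negative B-score means reduced calcium response which marks RGS4 activation or potentiation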
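Material: M3R-expressing HEK293 line, RGS4 induced by doxycycline | Schedule: Overnight RGS4 induction, 30 min dye load 37 °C, 20 min compound RT | Measured by: Fluo4 fluorescence kinetic imaging of calcium | Read-out: Integrated calcium ratio converted to B score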
RGS4 inh – human RGS4 inhibition | HEK293 M3R/RGS4 inducible, Fluo-4 calcium flux; active compounds read high; triggered by carbachol at its EC20 | B-score at 10 µM | hit rate 0.45% among 310,000;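 active means B-score, a plate-corrected calcium signal, over three deviations above library mean, with baseline fluorescence within five deviations of library mean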;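 further: RGS4 expression induced by doxycycline in cells with stable M3 receptor; B-score is computed from the integrated fluorescence ratio over baseline after carbachol; higher B-score means a larger calcium signal and so more RGS4 inhibition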
Target sequence (P49798 whole entry, looked up): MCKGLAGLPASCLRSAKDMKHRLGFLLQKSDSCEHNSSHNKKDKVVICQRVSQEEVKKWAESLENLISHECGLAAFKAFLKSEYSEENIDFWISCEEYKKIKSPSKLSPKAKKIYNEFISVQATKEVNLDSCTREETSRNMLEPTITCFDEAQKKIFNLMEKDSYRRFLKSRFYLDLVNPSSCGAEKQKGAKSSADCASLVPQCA
MrgX1 antag – blocks BAM8-22 activation of human MrgX1 receptor; MRGX1-HEK293 calcium flux, Fluo-4, BAM8-22 antagonism; active compounds read low; B-score at 10 µM; hit rate 1.3% among 310,000; AID 588676; Q96LB2;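 active means calcium-response B-score plate-corrected more than 3 library SD below zero, starting fluorescence within 5 deviations, no agonist response on first addition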;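 further: peak minus trough fluorescence over baseline after final BAM8-22 challenge near maximal dose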
MrgX1 agonist – agonists of human MrgX1 receptor. Q96LB2. MrgX1-HEK293 cells, Fluo-4 calcium fluorescence, agonist mode; active compounds read high. B-score at 10 µM. hit rate 0.44% among 310,000. AID 588627;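 active means calcium response B-score plate-corrected fluorescence ratio at least 3 library SD, with starting fluorescence B-score inside 5 SD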
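Material: HEK293 cells stably expressing human MrgX1 receptor | Quantity: 15,000 cells per well | Times: Cells plated overnight, dye loaded 0.5 h 37 °C, 0.5 h room temperature | Measured by: Kinetic Fluo-4 NW fluorescence of intracellular calcium | Control set: Positive and negative controls per plate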
RGS4 act valid – RGS4 activation, validation assay; shares compounds with RGS4 act; HEK293 M3R/RGS4 inducible, carbachol calcium flux Fluo4; inhibition, % at 10 µM; hit rate 89% among 1,100;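 active means inhibition above 3 SD of the buffer control wells, cut at about 41% in these data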;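 further: signal is the integrated peak-minus-minimum Fluo4 fluorescence over baseline ratio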
M3R Ca counter – RGS4 activator counter-screen hit in non-induced cells | shares compounds with RGS4 act | HEK293 M3R non-induced RGS4, Fluo4 calcium flux; after carbachol challenge at its EC90 | inhibition, % at 10 µM | hit rate 82% among 1,100;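 active means inhibition exceeding 3 SD of buffer-only control wells, cut at about 26% in these data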;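 further: percent drop in integrated peak-minus-baseline over baseline Fluo4 ratio after carbachol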
MrgX1 ag confirm – reconfirmed activator of human MrgX1 receptor signaling; MrgX1-HEK293, Fluo-4 calcium fluorescence, FDSS; activation, % at 10 µM; hit rate 78% among 600; shares compounds with MrgX1 agonist;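 active means calcium signal rise, corrected for plate position, at least 3 library SD high, with starting brightness within 5 such deviations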
MrgX1 antag conf – reconfirmed antagonist of human MrgX1 receptor signaling; hit rate 19% among 2,300; shares compounds with MrgX1 antag; remaining BAM8-22 calcium response % of control (active compounds read low), % at 10 µM; MrgX1-HEK293, BAM8-22 calcium flux, Fluo-4; active compounds read low;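 active means remaining agonist calcium response no higher than 100% minus 3 SD of agonist-only control wells, with starting fluorescence near control levels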;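 further: agonist BAM8-22 given at a near maximal EC90 to ECmax level; peak minus minimum fluorescence divided by baseline after agonist addition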
HEK293 Ca flux – MrgX1 antagonist counter-screen hit in parental HEK293 cells | shares compounds with MrgX1 antag | Fluo-4 calcium fluorescence, FDSS | fluorescence ratio F(max-min)/F0 at 10 µM | hit rate 2% among 4,000 | AID 624111;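 active means duplicate-averaged calcium fluorescence ratio at least three times the standard deviation of buffer wells, a nonspecific response in parental cells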
HEK293 Ca counter – MrgX1 allosteric activator counter-screen hit in parental HEK293 cells; shares compounds with MrgX1 antag; parental HEK293 calcium flux, Fluo-4 fluorescence ratio; active compounds read high; fluorescence ratio F(max-min)/F0 at 10 µM; hit rate 0.4% among 4,000; AID 624114;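 active means calcium fluorescence ratio, averaged over duplicates, at least 3 SD of the buffer-well ratio, meaning a nonspecific response in receptor-free cells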;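 further: untransfected parental HEK293 lacking MrgX1 used as counterscreen for MrgX1 allosteric activators; fluorescence change taken during the second addition on a kinetic imager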
HEK293 Ca cntr2 – MrgX1 activator counter-screen hit in parental HEK293 cells; shares compounds with MrgX1 antag; Fluo-4 calcium fluorescence (FDSS); active compounds read high; fluorescence ratio F(max-min)/F0 at 10 µM; hit rate 8.7% among 4,000;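 active means calcium fluorescence ratio at least three times the spread of buffer wells, meaning a non-specific response in parental cells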
A number is an active result. Sampled rows, rich in hits. Any-hit rate of the full collection: about 3.8%.

Results for CC/S(=N\S(=O)(=O)c1ccc(C)cc1)c1ccccc1 (stereo not drawn) ?
MrgX1 PAM: inactive; Hep lipid drop: inactive; RGS4 act: inactive; RGS4 inh: inactive; MrgX1 antag: inactive; MrgX1 agonist: inactive

What do the screens show for `Cc1ccc(Nc2c(-c3ccc(N(C)C)cc3)nc3ncccn23)cc1`?
MrgX1 PAM: inactive; Hep lipid drop: inactive; RGS4 act: inactive; RGS4 inh: inactive; MrgX1 antag: inactive; MrgX1 agonist: inactive

What do the screens show for `CCCCOc1cccc(C2/C(=C(\O)c3ccc4c(c3)OCCO4)C(=O)C(=O)N2CCN2CCOCC2)c1` (stereo not drawn)?
MrgX1 PAM: inactive; Hep lipid drop: inactive; RGS4 act: inactive; RGS4 inh: inactive; MrgX1 antag: inactive; MrgX1 agonist: inactive

What do the screens show for `CCN(CC)CC#CCC(O)(c1ccccc1)C1CCCC1` (stereo not drawn)?
MrgX1 PAM: inactive; Hep lipid drop: inactive; RGS4 act: -7.9; RGS4 inh: inactive; MrgX1 antag: -8.7; MrgX1 agonist: inactive; RGS4 act valid: 94; M3R Ca counter: 91; MrgX1 antag conf: inactive; HEK293 Ca flux: inactive; HEK293 Ca counter: inactive; HEK293 Ca cntr2: inactive

How did Cc1c(C)n(Cc2ccccc2)c2ncnc(NCCCN(C)C)c12 do in these assays?
MrgX1 PAM: inactive; Hep lipid drop: inactive; RGS4 act: -9.4; RGS4 inh: inactive; MrgX1 antag: inactive; MrgX1 agonist: inactive; RGS4 act valid: 70; M3R Ca counter: 84

How did CCCCc1ccc(N/C(N)=N/c2nc(C)cc(C)n2)cc1 do in these assays?
MrgX1 PAM: inactive; Hep lipid drop: inactive; RGS4 act: -9.6; RGS4 inh: inactive; MrgX1 antag: inactive; MrgX1 agonist: 87; RGS4 act valid: 38; M3R Ca counter: 84; MrgX1 ag confirm: 511%; HEK293 Ca flux: inactive; HEK293 Ca counter: inactive; HEK293 Ca cntr2: 113

What do the screens show for `CNS(=O)(=O)c1cccc(C(=O)OCc2cc(=O)oc3c(C)c(O)ccc23)c1`?
MrgX1 PAM: inactive; Hep lipid drop: inactive; RGS4 act: -8.18; RGS4 inh: inactive; MrgX1 antag: -9.44; MrgX1 agonist: inactive; RGS4 act valid: 85.0; M3R Ca counter: 70.3; MrgX1 antag conf: 54.1%; HEK293 Ca flux: inactive; HEK293 Ca counter: inactive; HEK293 Ca cntr2: inactive

How did CCOC(=O)c1cc2c(ccn2C)n1Cc1ccccc1C do in these assays?
MrgX1 PAM: inactive; Hep lipid drop: inactive; RGS4 act: -8.8; RGS4 inh: inactive; MrgX1 antag: inactive; MrgX1 agonist: inactive; RGS4 act valid: 84; M3R Ca counter: 40

What do the screens show for `Cc1ccc(O)c(C(=O)c2cnc3c(c2)COc2ccccc2-3)c1`?
MrgX1 PAM: inactive; Hep lipid drop: inactive; RGS4 act: -9.3; RGS4 inh: inactive; MrgX1 antag: -10; MrgX1 agonist: inactive; RGS4 act valid: 86; M3R Ca counter: 88; MrgX1 antag conf: inactive; HEK293 Ca flux: inactive; HEK293 Ca counter: inactive; HEK293 Ca cntr2: inactive

How did O=S(=O)(Nc1cc2nc3ccccc3nc2n1Cc1ccccc1)c1ccc(Cl)cc1 do in these assays?
MrgX1 PAM: inactive; Hep lipid drop: inactive; RGS4 act: -14; RGS4 inh: inactive; MrgX1 antag: inactive; MrgX1 agonist: 45; RGS4 act valid: 94; M3R Ca counter: 88; MrgX1 ag confirm: inactive; HEK293 Ca flux: 0.037; HEK293 Ca counter: inactive; HEK293 Ca cntr2: inactive

What do the screens show for `CCSC1=NCCN1C(=O)c1ccc(S(=O)(=O)N(C)C)cc1`?
MrgX1 PAM: inactive; Hep lipid drop: inactive; RGS4 act: inactive; RGS4 inh: inactive; MrgX1 antag: inactive; MrgX1 agonist: inactive

How did COc1cccc(N2CCN(c3ncnc4c3[nH]c3ccccc34)CC2C)c1 (stereo not drawn) do in these assays?
MrgX1 PAM: inactive; Hep lipid drop: inactive; RGS4 act: -9; RGS4 inh: inactive; MrgX1 antag: -15; MrgX1 agonist: inactive; RGS4 act valid: 94; M3R Ca counter: 83; MrgX1 antag conf: 4.6%; HEK293 Ca flux: inactive; HEK293 Ca counter: inactive; HEK293 Ca cntr2: inactive

Results for COc1cccc(-c2csc(N3CCN(C(=O)Nc4ccc(Cl)cc4)CC3)n2)c1 ?
MrgX1 PAM: inactive; Hep lipid drop: inactive; RGS4 act: -8.4; RGS4 inh: inactive; MrgX1 antag: -6.1; MrgX1 agonist: inactive; RGS4 act valid: 87; M3R Ca counter: 56; MrgX1 antag conf: 75%; HEK293 Ca flux: inactive; HEK293 Ca counter: inactive; HEK293 Ca cntr2: inactive

What do the screens show for `Nc1nc(-c2ccccc2)cc(C(F)(F)F)n1`?
MrgX1 PAM: inactive; Hep lipid drop: inactive; RGS4 act: inactive; RGS4 inh: inactive; MrgX1 antag: inactive; MrgX1 agonist: inactive

What do the screens show for `Cc1cc(Br)ccc1NC(=O)c1sc2ncnc(N3CCN(c4ccccn4)CC3)c2c1C`?
MrgX1 PAM: inactive; Hep lipid drop: inactive; RGS4 act: inactive; RGS4 inh: inactive; MrgX1 antag: inactive; MrgX1 agonist: inactive

What do the screens show for `CCOC(=O)C1=C(Cc2ccc(F)cc2)C(=O)c2ccccc2C1=O`?
MrgX1 PAM: inactive; Hep lipid drop: inactive; RGS4 act: -9.1; RGS4 inh: inactive; MrgX1 antag: inactive; MrgX1 agonist: 108; RGS4 act valid: 89; M3R Ca counter: 46; MrgX1 ag confirm: 163%; HEK293 Ca flux: inactive; HEK293 Ca counter: inactive; HEK293 Ca cntr2: 54
